A3A deaminase – human APOBEC3A DNA deaminase inhibition | P31941 | inhibition, % at 20 µM | 330,000 compounds, 0.41% hits | recombinant A3A, FAM/TAMRA ssDNA deamination fluorescence;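 active = at least 40% inhibition at 20 µM here, with at most 30% in a related deaminase screen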;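 also: plate controls were A3A with DMSO for no effect and wells lacking A3A enzyme for full effect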
Mot1-301 SUMO – SUMOylation pathway inhibition by Mot1-301 growth rescue. S. cerevisiae Mot1-301 growth rescue, ATP luminescence, 38.5C; percent above DMSO median, 100 means doubled. growth rescue, % at 18.8 µM. 320,000 compounds, 1% hits;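 active = every valid replicate shows activation above 250% relative to neutral control wells; inactive = the rest, any valid replicate at or below 250%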;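 also: OY570 slx delta 5 strain wells were the positive control but not used for scaling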
APOBEC3G inh – inhibitors of human APOBEC3G DNA deaminase; recombinant A3G, ssDNA deamination FAM/TAMRA fluorescence; inhibition, % at 20 µM; 330,000 compounds, 0.28% hits; AID 493012;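 active = inhibition of at least 40% at 20 µM, with no more than 30% in the related APOBEC3A deaminase screen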;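 also: plate controls were DMSO wells with A3G for no effect and wells lacking A3G enzyme for full effect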
Target sequence (Q9HC16 whole entry, looked up): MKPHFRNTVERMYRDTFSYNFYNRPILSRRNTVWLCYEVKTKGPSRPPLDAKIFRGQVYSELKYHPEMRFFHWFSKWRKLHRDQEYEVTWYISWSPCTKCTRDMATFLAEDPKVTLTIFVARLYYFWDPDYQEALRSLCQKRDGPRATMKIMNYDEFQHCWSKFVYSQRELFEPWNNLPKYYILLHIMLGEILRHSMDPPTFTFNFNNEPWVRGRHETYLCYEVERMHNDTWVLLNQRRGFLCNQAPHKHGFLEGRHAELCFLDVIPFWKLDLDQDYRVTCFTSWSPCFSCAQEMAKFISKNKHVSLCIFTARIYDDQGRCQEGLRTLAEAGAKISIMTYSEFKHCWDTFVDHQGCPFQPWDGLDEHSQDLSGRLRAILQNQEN
ASAP1 GAP inh – inhibitors of human ASAP1 ArfGAP activity; inhibition, % at 16.5 µM; ASAP1-stimulated ARF1 GTP hydrolysis, GDP FP detection; 360,000 compounds, 0.19% hits; Q9ULH1; in the data active = inhibition above about 25%;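 also: 0% = vehicle with enzyme and substrate and 100% = no enzyme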
ARFGAP1 inh – inhibitors of rat ARFGAP1 | Q62848 | Arfgap1-stimulated ARF1 GTP hydrolysis, GDP FP detection | inhibition, % at 16.5 µM | 360,000 compounds, 0.26% hits | AID 651572;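 active = inhibition above a per-plate limit, mean inhibition of low control wells plus 3 SD, cut at about 25% in these data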;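 also: 0% = DMSO wells with enzyme and 100% = wells lacking Arfgap1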
Target sequence (Q62848 1-136 limits assumed): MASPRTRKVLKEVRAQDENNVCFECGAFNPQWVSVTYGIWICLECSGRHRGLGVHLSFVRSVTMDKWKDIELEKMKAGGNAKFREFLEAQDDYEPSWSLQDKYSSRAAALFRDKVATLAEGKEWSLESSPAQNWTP
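Assay system: Rat Arfgap1 GAP domain (His6, aa 1-136), purified enzyme | Buffer or medium: HEPES 25 mM pH 7.5, NaCl 150 mM, MgCl2, DTT | Schedule: GTP hydrolysis reaction 2 h at 25 °C | Signal: FP of antibody-bound GDP Alexa 633 tracer, ex 620/em 688 nm | Measure: Percent inhibition of Arfgap1-stimulated GTP hydrolysis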
Statin myotox sup – suppressors of simvastatin-induced myotoxicity in C2C12 myotubes. ATP luminescence, 48 h; scaled: DMSO 0, geranylgeraniol control 100. AID 602340. rescue of ATP level, % at 7.49 µM. 330,000 compounds, 0.78% hits;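 active = mean ATP rescue above about 67%, or every replicate alone reaching that limit, limit read from the data, passing the limit was not always enough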;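 also: myotubes were challenged with 10 µM simvastatin during compound exposure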
Mot1 SUMO dose – yeast SUMO pathway inhibition in dose response; AID 493004; shares compounds with Mot1-301 SUMO; 2,300 tested, under 10 active; S. cerevisiae Mot1-301 galactose growth, ATP luminescence, 24 h; -100 = growth of slx-deleted rescue strain; growth activity, percent, % at 42 µM;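 active = Signal drops as the depositor expects, and the fitted half-maximal dose is no more than ten times the top valid tested dose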;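 also: more negative values mean stronger growth rescue toward the control strain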
Numbers without * were called inactive; . = no result shown; + = active, no number. Only some compounds are listed: those with a hit (about 2.1% of all), similar ones and a draw of the others.

SMILES	A3A deaminase	Mot1-301 SUMO	APOBEC3G inh	ASAP1 GAP inh	ARFGAP1 inh	Statin myotox sup	Mot1 SUMO dose
CC(C)C12CN3CC(C(C)C)(CN(C1)C3c1ccccc1O)C2=O (stereo not given)	0.6	75.2	2.3	11.7	3.6	10.9	.
Cc1onc(-c2ccccc2Cl)c1C(=O)Nc1nnc(-c2cccc([N+](=O)[O-])c2)s1	-4.5	11.3	-10.4	-1.2	-18.5	-15.5	.
CCc1nc2ccc(C(=O)N3CCN(CC)CC3)cc2nc1CC	-4.3	967.2*	-6.4	-13.5	4.1	6.8	1.0
CCC(C)(C(=O)NC1CCCC1)N(C(=O)c1ccccn1)c1ccc(C)cc1 (stereo not given)	-0.5	652.5*	-2.2	-4.7	1.0	.	-0.3
CCCn1c(SCC(=O)Nc2nc(C)c(C(=O)OC)s2)nnc1C(C)C	0.5	413.7	-1.9	1.5	-1.9	1.9	.
O=C(CCc1ccccc1)NNC(=S)Nc1ccc(F)cc1	-4.7	376.9*	-2.2	-13.4	-4.3	-12.2	-0.6
O=C(O)c1ccc(S(=O)(=O)N2CCN(c3ccccn3)CC2)cc1	-4.2	762.8*	-2.4	6.3	3.1	0.8	-0.3
CN(C)C(=O)C[C@@H]1C=C[C@H](NS(=O)(=O)c2ccccc2)[C@@H](CO)O1	.	.	.	.	.	2.3	.
Cn1nc(C(=O)NCCc2ccc(Cl)cc2)c2c1-c1ccccc1S(=O)(=O)C2	-1.0	439.6*	-3.0	8.1	-0.3	-45.3	0.9
CO[C@H]1CN(C)C(=O)c2ccc(NS(C)(=O)=O)cc2OC[C@@H](C)N(CC2CCOCC2)C[C@H]1C	.	.	.	.	.	1.4	.
O=S(=O)(NCc1ccco1)c1ccc2ccccc2c1	-0.6	429.7*	-8.3	5.6	1.4	36.1	-0.1
COc1cccc(/C=N/n2cnc3ccccc32)c1OC	0.2	406.4*	-1.4	-6.1	3.1	-7.6	-0.9
CCOc1ccc(NC(=O)C2CC(=O)N3CCCN=C3S2)cc1 (stereo not given)	-3.5	+	-3.8	-2.8	-1.5	.	-0.2
O=C(CCSc1ccccc1)NNC(=O)c1ccccc1F	1.1	517.2*	-2.0	-6.9	1.2	-2.0	-0.5
CCc1c(C)sc(NC(=O)c2ccco2)c1C(=O)N1CCOCC1	-0.4	87.8	-3.3	-7.0	-0.5	-0.8	.
CCN(CC)C(=O)CSc1nnc(SCc2ccc(Cl)cc2)s1	-1.3	509.9*	-3.6	15.4	5.2	5.5	-0.2
C=C(C)Cn1c(N)cc(=O)nc1SCC(=O)Nc1cccc(C(F)(F)F)c1	-0.5	412.9*	-9.7	2.1	-5.9	.	0.2
CCCN1C(=O)c2ccc(C(=O)Nc3nccs3)cc2C1=O	2.2	543.7*	-6.4	0.1	4.9	-18.8	0.5
O=C1C2C(c3ccccc3)CC=CC2[C@H](c2ccc3ccccc3c2)N1Cc1ccccc1 (stereo not given in full)	1.8	507.6*	-6.4	2.5	2.9	-5.3	-0.8
S=c1[nH]nc(Nc2cccc(Cl)c2)s1	-1.0	4.8	23.4	-6.9	-8.1	.	.
O=C1NC2(CCCCCC2)C(=O)N1Cc1ccccc1	-1.8	-2.6	-6.3	-0.9	9.2	2.9	.
CCc1nccn1S(=O)(=O)c1cc(OC)ccc1OC	-0.2	499.2*	10.5	-3.0	-4.8	9.6	0.5
CSc1ncccc1C(=O)NC1CCCc2c1cnn2-c1ccc(C)c(C)c1 (stereo not given)	0.9	457.9*	-5.6	-6.7	4.2	9.9	0.7
C[C@@H]1CN([C@@H](C)CO)C(=O)c2cccc(N(C)C)c2O[C@H]1CN(C)Cc1ccc(Cl)c(Cl)c1	.	.	.	.	.	-70.5	.
O=C(C[C@@H]1CC[C@H](NC(=O)Nc2ccc3c(c2)OCO3)[C@@H](CO)O1)NCCCN1CCOCC1	.	.	.	.	.	-3.3	.
SMILES	A3A deaminase	Mot1-301 SUMO	APOBEC3G inh	ASAP1 GAP inh	ARFGAP1 inh	Statin myotox sup	Mot1 SUMO dose
O=C(Cn1c2ccc(F)cc2c2nc3n(c(=O)c21)CCS3)Nc1ccccc1F	0.6	-1.5	-2.1	.	.	.	.
N#Cc1c(/N=C/c2cccs2)sc2c1CCC2	-0.7	11.5	-5.0	-1.8	2.5	2.6	.
CO[C@H]1CN(C)C(=O)c2cc(NC(=O)Nc3cc(F)ccc3F)ccc2OC[C@@H](C)N(C(=O)c2cnccn2)C[C@H]1C	.	.	.	.	.	0.5	.
CC1=Cc2ccccc2C(C#N)N1C(=O)c1ccccc1 (stereo not given)	-4.4	-20.5	-5.3	13.1	-1.4	-8.0	.
C=C(C)C(=O)OC1(C(F)(F)F)Oc2cc(C)ccc2NC1=O (stereo not given)	1.0	363.2*	-6.5	-1.9	8.1	15.6	-1.5
CCOC(=O)/C=C(\C)N1N=C(c2ccccc2)CC1c1ccccc1 (stereo not given)	-0.5	.	-6.9	1.1	6.3	.	.
Cc1ccc(S(=O)(=O)N2CCOCC2)cc1NC(=O)COC(=O)CCC(=O)c1cccs1	0.5	522.1*	0.1	2.7	10.7	1.5	0.7
Nc1ccc(N2CCN(c3ccc(F)cc3)CC2)cc1	-6.3	903.1*	-3.1	8.2	0.5	.	0.4
CN1CCN(C(=O)C[C@H]2CC[C@@H]3[C@H](COC[C@H](O)CN3C(=O)C3CCOCC3)O2)CC1	.	.	.	.	.	-38.4	.
COc1ccc(NC(=O)C2CCCN2S(=O)(=O)c2cccc3cccnc23)cc1OC (stereo not given)	1.9	413.7*	1.5	7.7	1.2	22.3	0.2
COc1ccccc1CNc1ncnc2c1nnn2Cc1ccccc1	-0.7	513.6*	-1.9	-0.1	-5.9	125.8*	-0.3
COc1cc2ccccc2cc1C(=O)Nc1ccc(CN2CCOCC2)cc1	-4.8	393.6*	-12.1	6.8	-5.0	-31.1	-0.8
CCC1=Nc2cc(C(=O)NCc3ccco3)ccc2Sc2ccccc21	1.1	397.2*	-3.2	1.0	-5.0	.	1.2
CSCCC(NC(=O)c1ccco1)C(=O)N1CCN(Cc2ccccc2)CC1 (stereo not given)	-0.8	425.8*	-6.6	12.3	4.1	8.2	0.5
CCOCCc1nnc(NC(=O)CCc2ccccc2)s1	-1.9	7.6	-9.3	3.6	9.6	.	.
C[C@H](CO)N1C[C@H](C)[C@@H](CN(C)Cc2ccncc2)Oc2ccc(NS(=O)(=O)c3cccs3)cc2CC1=O	.	.	.	.	.	-29.0	.
CSCCC(NC(=O)c1ccccc1)C(=O)N1CCN(C(=O)c2ccccc2)CC1 (stereo not given)	-2.0	-14.9	-3.9	1.6	-0.2	3.8	.
O=S(=O)(Nc1ccc(-c2nc3cccnc3s2)cc1)c1cc(F)ccc1F	-12.7	370.2*	-5.7	-1.1	10.1	9.7	-0.9
Cc1c(NC(=O)c2cc(-c3ccccc3O)on2)c(=O)n(-c2ccccc2)n1C	2.1	441.3*	-1.9	-2.3	2.3	-3.1	0.2

Screening results from PubChem BioAssay.
